Each structure is given as a SMILES string. Active and inactive are the calls of the source. No rule for the calls is given here.

From ChEMBL document CHEMBL1157616, “Identification of 2-anilino-9-methoxy-5,7-dihydro-6H-pyrimido[5,4-d][1]benzazepin-6-ones as dual PLK1/VEGF-R2 kinase inhibitor chemotypes by structure-based lead generation” (J Med Chem, 2010) come the findings set out here.

Assay [1] deals with T1, Vascular endothelial growth factor receptor 2 (Homo sapiens, UniProt P35968). Put plainly: Inhibition of VEGFR2 assessed as [33Pi] incorporation by microplate scintillation counting in presence of 1 uM ATP. In a few lines: (§1)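 Substrates: Poly(Glu,Tyr)4:1 for VEGFR2; Poly(Glu,Tyr) or Poly(Ala,Glu,Lys,Tyr) for INS-R; RBER-CHKtide or casein for PLK1. Incubated 30 °C, 80 min, stopped with 2% H3PO4. Singlicate; activity referenced to no-enzyme and no-inhibitor controls.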

The next assay deals with Insulin receptor (Homo sapiens, UniProt P06213). Description: Inhibition of INSR assessed as [33Pi] incorporation by microplate scintillation counting in presence of 1 uM ATP. In a few lines:
as §1

Assay [2] addresses Serine/threonine-protein kinase PLK1 (Homo sapiens, UniProt P53350). Description: Inhibition of PLK1 assessed as [33Pi] incorporation by microplate scintillation counting in presence of 1 uM ATP.
For the next assay, the system named is NCI60. Description: Antiproliferative activity against human NCI60 cells at 10 uM after 48 hrs by sulforhodamine B assay. The format is functional, cell-based. In a few lines:
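NCI 60-cell-line prescreen with compound given once at 10 μM. Cells grown in RPMI 1640 with 5% FBS and 2 mM L-glutamine, plated 24 h before dosing, then exposed 48 h at 37 °C. Fixed with cold TCA, stained with SRB, absorbance read at 515 nm, and percent growth taken relative to time-zero and control wells.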
In general terms: Sulforhodamine B stains cellular protein and so reports cell mass.

For assay [3], the target named is T1, Vascular endothelial growth factor receptor 2. Put plainly: Inhibition of VEGFR2 in HUE cells assessed as inhibition of VEGF-induced autophosphorylation treated for 90 mins before VEGF challenge by ELISA. The format is cell-based.

Chain of Serine/threonine-protein kinase PLK1 (P53350 whole entry): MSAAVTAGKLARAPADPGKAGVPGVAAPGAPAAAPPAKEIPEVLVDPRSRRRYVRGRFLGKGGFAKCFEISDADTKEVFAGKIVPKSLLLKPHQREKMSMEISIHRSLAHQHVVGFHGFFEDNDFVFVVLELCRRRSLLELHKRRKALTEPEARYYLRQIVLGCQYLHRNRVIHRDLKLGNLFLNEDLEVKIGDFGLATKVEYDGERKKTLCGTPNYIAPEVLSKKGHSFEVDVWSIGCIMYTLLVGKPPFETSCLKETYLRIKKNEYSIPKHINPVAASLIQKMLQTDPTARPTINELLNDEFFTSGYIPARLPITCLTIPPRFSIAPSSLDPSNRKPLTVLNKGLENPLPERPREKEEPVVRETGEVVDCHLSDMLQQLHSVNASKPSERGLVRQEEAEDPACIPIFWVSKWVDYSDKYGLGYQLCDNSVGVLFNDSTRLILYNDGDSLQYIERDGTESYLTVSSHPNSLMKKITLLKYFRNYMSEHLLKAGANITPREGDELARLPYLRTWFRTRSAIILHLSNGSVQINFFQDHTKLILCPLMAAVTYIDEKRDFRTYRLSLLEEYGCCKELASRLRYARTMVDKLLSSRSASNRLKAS
T1 sequence (P35968 whole entry): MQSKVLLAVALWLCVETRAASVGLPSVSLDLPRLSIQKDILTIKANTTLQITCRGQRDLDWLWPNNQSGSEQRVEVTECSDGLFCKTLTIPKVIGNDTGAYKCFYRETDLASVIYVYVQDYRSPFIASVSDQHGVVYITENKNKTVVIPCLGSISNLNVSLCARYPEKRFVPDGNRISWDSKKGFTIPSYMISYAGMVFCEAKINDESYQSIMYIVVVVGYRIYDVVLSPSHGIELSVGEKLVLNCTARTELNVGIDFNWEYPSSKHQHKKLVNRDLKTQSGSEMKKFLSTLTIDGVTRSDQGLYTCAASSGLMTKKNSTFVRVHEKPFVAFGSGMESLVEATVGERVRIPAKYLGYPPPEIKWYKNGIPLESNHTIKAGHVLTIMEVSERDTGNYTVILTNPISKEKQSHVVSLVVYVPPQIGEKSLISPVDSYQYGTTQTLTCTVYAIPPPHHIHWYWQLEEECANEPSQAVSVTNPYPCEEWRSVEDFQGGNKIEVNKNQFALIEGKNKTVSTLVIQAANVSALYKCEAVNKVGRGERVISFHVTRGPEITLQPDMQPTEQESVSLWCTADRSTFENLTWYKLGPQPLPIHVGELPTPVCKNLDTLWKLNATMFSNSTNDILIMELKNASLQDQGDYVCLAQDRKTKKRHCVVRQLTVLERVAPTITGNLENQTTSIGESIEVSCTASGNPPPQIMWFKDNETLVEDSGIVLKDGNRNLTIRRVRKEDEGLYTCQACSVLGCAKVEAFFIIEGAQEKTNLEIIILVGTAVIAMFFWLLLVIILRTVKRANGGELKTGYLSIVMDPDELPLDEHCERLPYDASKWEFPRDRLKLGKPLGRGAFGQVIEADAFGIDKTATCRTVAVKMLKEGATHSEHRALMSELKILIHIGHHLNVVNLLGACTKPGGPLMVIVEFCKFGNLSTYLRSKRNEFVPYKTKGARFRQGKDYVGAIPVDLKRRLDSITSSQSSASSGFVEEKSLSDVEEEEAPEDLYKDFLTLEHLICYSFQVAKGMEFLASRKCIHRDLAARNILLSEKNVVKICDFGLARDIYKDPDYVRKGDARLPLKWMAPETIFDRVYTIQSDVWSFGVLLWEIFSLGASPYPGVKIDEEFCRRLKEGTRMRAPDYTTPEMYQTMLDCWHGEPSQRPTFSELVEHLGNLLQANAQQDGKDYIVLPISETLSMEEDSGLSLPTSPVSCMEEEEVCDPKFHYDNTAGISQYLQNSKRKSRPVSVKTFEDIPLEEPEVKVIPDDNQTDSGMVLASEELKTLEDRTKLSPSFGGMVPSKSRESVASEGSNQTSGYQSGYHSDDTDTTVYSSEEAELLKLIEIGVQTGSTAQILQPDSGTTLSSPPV
Chain of Insulin receptor (P06213 28-758 limits assumed): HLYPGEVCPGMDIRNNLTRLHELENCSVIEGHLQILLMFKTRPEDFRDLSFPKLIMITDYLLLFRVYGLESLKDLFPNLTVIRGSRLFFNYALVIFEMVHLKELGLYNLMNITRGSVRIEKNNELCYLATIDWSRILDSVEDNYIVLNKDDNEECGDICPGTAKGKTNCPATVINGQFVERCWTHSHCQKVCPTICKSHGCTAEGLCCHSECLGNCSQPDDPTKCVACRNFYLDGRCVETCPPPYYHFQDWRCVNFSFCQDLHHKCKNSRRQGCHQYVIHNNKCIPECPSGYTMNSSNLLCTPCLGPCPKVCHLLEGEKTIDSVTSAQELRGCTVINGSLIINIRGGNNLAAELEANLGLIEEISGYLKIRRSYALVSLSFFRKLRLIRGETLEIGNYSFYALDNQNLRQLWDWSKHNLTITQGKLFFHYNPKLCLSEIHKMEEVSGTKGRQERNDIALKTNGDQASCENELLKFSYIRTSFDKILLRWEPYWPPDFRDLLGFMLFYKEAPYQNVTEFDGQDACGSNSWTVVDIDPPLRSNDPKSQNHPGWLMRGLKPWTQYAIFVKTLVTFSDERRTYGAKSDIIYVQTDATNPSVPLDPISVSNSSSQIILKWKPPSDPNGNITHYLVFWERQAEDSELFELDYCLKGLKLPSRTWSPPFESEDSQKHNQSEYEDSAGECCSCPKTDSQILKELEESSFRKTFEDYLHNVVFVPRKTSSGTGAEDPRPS
Chain of Insulin receptor (P06213 763-1382 limits assumed): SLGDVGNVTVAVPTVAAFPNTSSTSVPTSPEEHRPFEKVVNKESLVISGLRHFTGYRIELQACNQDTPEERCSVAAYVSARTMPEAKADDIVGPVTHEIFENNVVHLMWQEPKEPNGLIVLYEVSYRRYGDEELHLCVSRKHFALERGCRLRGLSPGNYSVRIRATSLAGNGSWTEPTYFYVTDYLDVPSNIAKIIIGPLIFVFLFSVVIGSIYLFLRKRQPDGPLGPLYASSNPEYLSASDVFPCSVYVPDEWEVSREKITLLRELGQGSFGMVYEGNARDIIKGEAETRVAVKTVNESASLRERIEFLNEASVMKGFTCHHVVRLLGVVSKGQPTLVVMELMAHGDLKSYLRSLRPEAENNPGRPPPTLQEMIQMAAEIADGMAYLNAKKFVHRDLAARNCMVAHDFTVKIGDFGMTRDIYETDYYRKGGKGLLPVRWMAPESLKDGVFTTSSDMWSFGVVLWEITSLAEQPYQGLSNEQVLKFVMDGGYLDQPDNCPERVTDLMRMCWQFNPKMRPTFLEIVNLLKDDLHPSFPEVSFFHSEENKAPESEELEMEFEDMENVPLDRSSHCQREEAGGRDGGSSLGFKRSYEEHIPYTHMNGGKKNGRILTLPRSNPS

Take `O=C1Cc2cnc3cc(-c4ccccc4)nn3c2-c2ccccc2N1`: the results for the IC50 (in assay [1]; at Insulin receptor; in assay [2]) were 0.63 µM, above 100 µM and above 100 µM, respectively. In addition, in the assay with NCI60, the result was Active.
With `COc1ccc2c(c1)NC(=O)Cc1cnc3ncnn3c1-2`, the IC50 (in assay [1]; on Insulin receptor; in assay [2]) was above 100 µM each time. Further, the outcome in the assay with NCI60 was Active.
In the case of `O=C1Cc2cnc(Nc3ccc(O)cc3)nc2-c2cnccc2N1`, the IC50 in assay [1] is 0.13 µM; at Insulin receptor, above 100 µM; in assay [2], 2.6 µM. In the assay with NCI60, the outcome was Active.
For `COc1ccc2c(c1)NC(=O)Cc1cc3c(=O)n(C)c(=O)n(C)c3nc1-2`, in that order: above 100 µM, above 100 µM, above 100 µM and “Active”.
For `COc1ccc2c(c1)NC(=O)Cc1cnc(Nc3cccc(O)c3)nc1-2`, in that order: 0.015 µM, above 100 µM, 0.84 µM and “Active”.
Regarding `O=C1Cc2cnc(Nc3ccccc3)nc2-c2ccccc2N1`, the IC50 is 0.14 µM in assay [1], above 100 µM at Insulin receptor and above 100 µM in assay [2]. The result in the assay with NCI60 was Active.
On to `O=C1Cc2cnc(Nc3ccc([N+](=O)[O-])cc3)nc2-c2ccccc2N1`, for which the IC50 in assay [1] is 0.33 µM; at Insulin receptor, 22 µM; in assay [2] it was above 100 µM. The result in the assay on NCI60 was Active.
For `O=C1Cc2cc3c(=O)[nH]c(=O)[nH]c3nc2-c2cnccc2N1`, in that order: above 100 µM, above 100 µM, above 100 µM and “Active”.
Turning to `Cc1ccc(Nc2ncc3c(n2)-c2ccccc2NC(=O)C3)cc1`, the IC50 in assay [1] is 0.19 µM; on Insulin receptor, above 100 µM; in assay [2], above 100 µM. Also, the outcome with NCI60 was Active.
With `O=C1Cc2cnc3cc(-c4ccccc4)nn3c2-c2ncccc2N1`, the IC50 in assay [1] was 16 µM; on Insulin receptor it was above 100 µM; in assay [2], above 100 µM. The outcome with NCI60 was Active.
Regarding `Cn1c(=O)c2cc3c(nc2n(C)c1=O)-c1ccccc1NC(=O)C3`, the IC50 (in assay [1]; at Insulin receptor; in assay [2]) was above 100 µM each time. The outcome with NCI60 was Active.
In the case of `O=C1Cc2cnc(Nc3ccccc3O)nc2-c2ccccc2N1`, the IC50 in assay [1] was 0.53 µM; on Insulin receptor, above 100 µM; in assay [2] it was 14 µM. In the assay with NCI60, the result was Active.
For `O=C1Cc2cnc(Nc3ccc(O)c(Cl)c3)nc2-c2ncccc2N1`, in that order: 0.67 µM, above 100 µM, above 100 µM and “Active”.
Consider `Cc1cc(O)ccc1Nc1ncc2c(n1)-c1ccccc1NC(=O)C2`, for which the IC50 in assay [1] was 1.2 µM; at Insulin receptor, above 100 µM; in assay [2] it was 20 µM. Further, in the assay with NCI60, the result was Active.
Take `Cn1c(=O)c2cc3c(nc2n(C)c1=O)-c1ncccc1NC(=O)C3`: the IC50 (in assay [1]; at Insulin receptor; in assay [2]) was above 100 µM in each case. Besides, the outcome in the assay on NCI60 was Active.
For `COc1ccc2c(c1)NC(=O)Cc1cnc3ccnn3c1-2`, the results for the IC50 (in assay [1]; on Insulin receptor; in assay [2]) were 8.6 µM, above 100 µM and above 100 µM, respectively. In the assay on NCI60, the outcome was Active.
For the compound `COc1ccc(Nc2ncc3c(n2)-c2ccc(OC)cc2NC(=O)C3)cc1`, the IC50 in assay [1] was 0.05 µM; on Insulin receptor, above 100 µM; in assay [2] it was 0.35 µM. For the same compound, the outcome with NCI60 was Active.
For `O=C1Cc2cnc3cc(-c4ccccc4)nn3c2-c2cnccc2N1`, in that order: 2 µM, above 100 µM, above 100 µM and “Active”.
On to `COc1ccc2c(c1)NC(=O)Cc1cnc(Nc3ccc(O)cc3)nc1-2`, for which the IC50 in assay [1] is 0.028 µM; on Insulin receptor it was above 100 µM; in assay [2], 0.75 µM. The result with NCI60 was Active.
For `O=C1Cc2cnc(Nc3ccc(Cl)cc3)nc2-c2ccccc2N1`, in that order: 0.19 µM, above 100 µM, above 100 µM and “Active”.
For `O=C1Cc2cc3c(=O)[nH]c(=O)[nH]c3nc2-c2ccccc2N1`, in that order: above 100 µM, above 100 µM, above 100 µM and “Active”.
For `COc1ccc2c(c1)NC(=O)Cc1cnc(Nc3ccc(OC)c(O)c3)nc1-2`, in that order: 0.018 µM, above 100 µM, 0.14 µM and “Active”.
For `O=C1Cc2cnc(Nc3ccc(Br)cc3)nc2-c2ccccc2N1`, the IC50 is 0.29 µM in assay [1], above 100 µM at Insulin receptor and above 100 µM in assay [2]. Moreover, in the assay with NCI60, the outcome was Active.
For `O=C1Cc2c([nH]c3ccc(Br)cc23)-c2ccccc2N1`, the outcome in the assay on NCI60 was Active.
On to `COc1ccc(Nc2ncc3c(n2)-c2cnccc2NC(=O)C3)cc1`, for which the IC50 was 0.19 µM in assay [1], above 100 µM at Insulin receptor and 2.5 µM in assay [2]. The outcome in the assay on NCI60 was Active.
With `O=C1Cc2cnc(Nc3cccc(O)c3)nc2-c2cnccc2N1`, the IC50 was 0.14 µM in assay [1], above 100 µM on Insulin receptor and 2.3 µM in assay [2]. Besides, the outcome with NCI60 was Active.
For `COc1ccc2c(c1)NC(=O)Cc1cnc3cc(-c4ccccc4)nn3c1-2`, in that order: 1.8 µM, 11 µM, 17 µM and “Active”.
For `O=C1Cc2cnc3ccnn3c2-c2ccccc2N1`, in that order: 12 µM, above 100 µM, above 100 µM and “Active”.
For `O=C1Cc2cnc(Nc3cccc(O)c3)nc2-c2ncccc2N1`, in that order: 2.6 µM, above 100 µM, above 100 µM and “Active”.
Take `O=C1Cc2cnc(Nc3cccc(O)c3)nc2-c2ccccc2N1`: the IC50 in assay [1] was 0.051 µM; on Insulin receptor, above 100 µM; in assay [2] it was 19 µM; in assay [3], 1.6 µM. The outcome with NCI60 was Active.
Turning to `O=C1Cc2cnc3ncnn3c2-c2ncccc2N1`, the IC50 (in assay [1]; on Insulin receptor; in assay [2]) was above 100 µM each time. The outcome in the assay on NCI60 was Active.
Regarding `COc1ccc(Nc2ncc3c(n2)-c2ncccc2NC(=O)C3)cc1`, the IC50 is 1.5 µM in assay [1], above 100 µM on Insulin receptor and above 100 µM in assay [2]. Besides, the outcome in the assay with NCI60 was Active.
`O=C1Cc2cnc(Nc3ccccc3Cl)nc2-c2ccccc2N1`: the figures for the IC50 (in assay [1]; on Insulin receptor; in assay [2]) were 6.1 µM, above 100 µM and 73 µM, respectively. Moreover, the outcome in the assay with NCI60 was Active.
For `O=C1Cc2cnc(Nc3ccc(O)cc3)nc2-c2ncccc2N1`, in that order: 2.7 µM, above 100 µM, 55 µM and “Active”.
For `Cn1c(=O)c2cc3c(nc2n(C)c1=O)-c1cnccc1NC(=O)C3`, in that order: above 100 µM, above 100 µM, above 100 µM and “Active”.
With `COc1ccc2c(c1)NC(=O)Cc1cc3c(=O)[nH]c(=O)[nH]c3nc1-2`, the IC50 (in assay [1]; at Insulin receptor; in assay [2]) was above 100 µM throughout. For the same compound, the outcome in the assay with NCI60 was Active.
As to `O=C1Cc2cc3c(=O)[nH]c(=O)[nH]c3nc2-c2ncccc2N1`, the IC50 in assay [1] was 66 µM; at Insulin receptor, above 100 µM; in assay [2], above 100 µM. Besides, in the assay on NCI60, the result was Active.
Take `O=C1Cc2cnc(Nc3ccccc3Br)nc2-c2ccccc2N1`: the IC50 was 57 µM in assay [1], above 100 µM at Insulin receptor and above 100 µM in assay [2]. In the assay with NCI60, the outcome was Active.
`CCOc1ccc(Nc2ncc3c(n2)-c2ncccc2NC(=O)C3)cc1`: the IC50 in assay [1] was 2 µM; on Insulin receptor it was above 100 µM; in assay [2] it was above 100 µM. For the same compound, the result in the assay with NCI60 was Active.
Take `O=C1Cc2cnc(Nc3ccc(I)cc3)nc2-c2ccccc2N1`: the IC50 in assay [1] was 0.4 µM; at Insulin receptor it was above 100 µM; in assay [2], 15 µM. Moreover, the result in the assay on NCI60 was Active.
For `O=C1Cc2cnc3ccnn3c2-c2ncccc2N1`, in that order: 87 µM, above 100 µM, above 100 µM and “Active”.

By IC50 is commonly meant the concentration that gives 50% inhibition.
